IDE act = boosts human insulin-degrading enzyme activity in HEK cells; P14735; FAbeta-B cleavage, fluorescence polarization; 0% vehicle, 100% cell-free pure enzyme wells; activation, % at 5.96 µM; 340,000 compounds, 0.073% hits;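 active = activation above the mean of all tested compounds plus 3 SD, set per screening campaign, cut at about 17% in these data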
PREPL inh = inhibitors of human prolyl oligopeptidase-like enzyme PREPL. 320,000 compounds, 0.68% hits. Q4J6C6. inhibition, % at 5.96 µM. recombinant PREPL, fluorescence polarization activity-based probe; in the data active = inhibition above about 43%;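 note: 0% = enzyme with DMSO and 100% = wells lacking enzyme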
ASAP1 inh = inhibitors of human ASAP1 ArfGAP activity | ASAP1-stimulated ARF1 GTP hydrolysis, GDP FP detection | inhibition, % at 16.5 µM | 360,000 compounds, 0.19% hits | AID 624377; in the data active = inhibition above about 25%;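 note: 0% = vehicle with enzyme and substrate and 100% = no enzyme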
Target sequence (Q9ULH1 325-724 limits assumed): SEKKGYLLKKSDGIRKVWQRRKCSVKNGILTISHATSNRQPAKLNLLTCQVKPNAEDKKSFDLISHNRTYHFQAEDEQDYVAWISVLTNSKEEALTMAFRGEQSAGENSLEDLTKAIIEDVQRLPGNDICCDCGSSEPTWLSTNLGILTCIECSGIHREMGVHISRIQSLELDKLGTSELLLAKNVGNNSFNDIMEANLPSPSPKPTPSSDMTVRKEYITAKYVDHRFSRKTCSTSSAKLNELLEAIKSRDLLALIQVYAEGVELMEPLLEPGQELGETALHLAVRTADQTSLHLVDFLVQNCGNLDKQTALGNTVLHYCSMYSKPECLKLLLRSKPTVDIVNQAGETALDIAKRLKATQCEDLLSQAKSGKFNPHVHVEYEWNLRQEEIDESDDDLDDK
IDE cell inh = inhibitors of human insulin-degrading enzyme in cells; P14735; HEK cells, FAbetaB cleavage, fluorescence polarization; inhibition, % at 5.59 µM; 320,000 compounds, 0.41% hits; AID 434962;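 active = percent inhibition above the average of all tested compounds plus 3 SD, set per screening campaign, cut at about 16% in these data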;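 note: IDE supplied by intact live HEK cells; FP after avidin binding of uncleaved biotin substrate so inhibition keeps polarization high; 0% = DMSO wells and 100% = 60 µM reference IDE inhibitor Ii1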
ARFGAP1 inh = inhibitors of rat ARFGAP1; Q62848; Arfgap1-stimulated ARF1 GTP hydrolysis, GDP FP detection; inhibition, % at 16.5 µM; 360,000 compounds, 0.26% hits; AID 651572;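 active = inhibition above a per-plate limit, mean inhibition of low control wells plus 3 SD, cut at about 25% in these data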;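 note: 0% = DMSO wells with enzyme and 100% = wells lacking Arfgap1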
Target sequence (Q62848 1-136 limits assumed): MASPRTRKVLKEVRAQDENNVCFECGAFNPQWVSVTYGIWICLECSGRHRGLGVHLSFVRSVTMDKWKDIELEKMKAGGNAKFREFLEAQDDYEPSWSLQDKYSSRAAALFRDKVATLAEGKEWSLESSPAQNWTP
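Repeats: one replicate per compound; assay system: rat Arfgap1 catalytic domain, aa 1-136; times: enzyme reaction 120 min at 25 °C after 20 min preincubation; detection: FP of antibody-bound GDP Alexa 633 tracer, ex 620/em 688 nm; benchmarks: high control wells lacking Arfgap1, low control full reaction with DMSO; reagent: human ARF1(Δ1-17)-GTP substrate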
IDE cell inh cf = confirmation of human insulin-degrading enzyme inhibitors in cells. 1,200 compounds, 51% hits. AID 435028. HEK cells, FAbetaB cleavage, fluorescence polarization. shares compounds with IDE cell inh. inhibition, % at 5.59 µM;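 active = mean inhibition across triplicate wells above the cutoff set by the earlier primary insulin-degrading enzyme screen, cut at about 16% in these data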;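 note: 0% = DMSO wells and 100% = 60 µM reference IDE inhibitor Ii1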
HEK cytotox = counter-screen for IDE inhibitors: cytotoxicity in HEK cells; shares compounds with IDE cell inh; HEK293 cytotoxicity, ATP luminescence; inhibition, % at 5.59 µM; 1,200 compounds, 28% hits; AID 449730; in the data active = inhibition above about 22%;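 note: 0% = vehicle wells and 100% = reference cytotoxic drug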
The depositor's hits bear a star; x = no result given. This is a sample that favours compounds with a hit; in the whole collection about 1.2% have one here.

SMILES	IDE act	PREPL inh	ASAP1 inh	IDE cell inh	ARFGAP1 inh	IDE cell inh cf	HEK cytotox
CCOC(=O)C(C(=O)OCC)N(C#N)c1nc(N(C)C)nc(N(C)C)n1	6	4	3	-4	3	x	x
O=C(CSc1ccc(F)cc1)Nc1cccc(S(=O)(=O)N2CCOCC2)c1	4	18	-1	7	0	x	x
O=C(O)C1CCN(S(=O)(=O)c2ccc(N3CCCC3C(=O)O)c([N+](=O)[O-])c2)CC1 (configuration not stated)	-1	6	0	5	3	x	x
Cc1cc(C)c2c(=O)n(CC(=O)NCCCN3CCN(c4ccccc4F)CC3)sc2n1	x	24	x	39*	x	11	115*
O=C(Nc1cc(F)ccc1F)N1CCN(c2ccnc3cc(Cl)ccc23)CC1	-39	2	4	22*	6	9	-3
CCOC(=O)/C(=N\Nc1ncnc2ccccc12)c1ccc(C)cc1	-1	-1	12	-2	9	x	x
CCOC(=O)C1CCCN(C2=NC(=O)/C(=C/c3ccc(N(C)C)cc3)S2)C1 (configuration not stated)	-34	26	1	52*	-16	43*	7
COc1ccccc1C(=O)Nc1ccccc1SC(=O)c1ccccc1OC	-21	2	-3	43*	7	11	30*
Cc1cccc(C(=O)Nc2ccc(C(=O)/C=C/c3ccncc3)cc2)c1	-23	-6	3	11	1	x	x
CN1/C(=C\C=C(/C#N)C(=O)Nc2ccccc2F)C(C)(C)c2ccccc21	-44	9	12	25*	11	35*	14
CC(=O)N/N=C/c1cc(C(C)(C)C)cc(/C=N/NC(C)=O)c1O	x	12	2	48*	-2	29*	17
CCC(=O)Nc1ccc(NC(=O)c2oc3ccccc3c2C)cc1	-5	2	-6	17*	-14	5	15
Cc1cc(C)cc(Nc2cnn(C34CC5CC(CC(CC(=O)O)(C5)C3)C4)c(=O)c2Cl)c1	-31	9	-1	32*	2	18*	12
COc1ccc(Cl)c2sc(NC(=O)C3=COCCO3)nc12	0	0	-4	4	9	x	x
Cc1nn(-c2ccc(Cl)cc2)c(=O)c2ccccc12	4	18	8	-3	8	x	x
CS(=O)(=O)c1cccc(C(=O)Nc2ccc(-c3nc4ccccc4[nH]3)cc2)c1	-17	5	-11	28*	7	8	36*
Cc1ccc(-n2c(O)c(C=Nc3ccc4c(c3)OCO4)c3ccccc3c2=O)cc1C	-6	13	4	2	5	x	x
Nc1c(C(=O)N/N=C/c2ccc(Cl)cc2)cnn1-c1ccccc1	-3	4	-3	18*	21	2	9
Cc1sc2ncnc(SCC(=O)N3CCN(C(=O)c4ccco4)CC3)c2c1C	-23	17	x	34*	x	11	13
CCOC(=O)Cn1ccc(NC(=O)c2ccc(F)cc2)n1	2	-6	3	5	3	x	x
COCCNC(=O)C(=O)NCC1OCCN1S(=O)(=O)c1ccc(F)cc1 (configuration not stated)	3	1	-4	2	-11	x	x
CCCCNC(=S)NCC(c1ccccc1)c1c[nH]c2ccccc12 (configuration not stated)	-2	0	4	3	20	x	x
Cc1cccc(C(=O)Nc2ccc(C(=O)/C=C/c3cccnc3)cc2)c1	-37	-3	5	20*	8	10	71*
N#Cc1ccccc1NC(=O)COC(=O)/C=C/c1cn(-c2ccccc2)nc1-c1ccc(Cl)cc1	-1	x	12	x	-9	x	x
Cc1cc(N2CCN(c3nc4ccccc4s3)CC2)n2ncnc2n1	-25	13	-10	17*	-7	6	75*
SMILES	IDE act	PREPL inh	ASAP1 inh	IDE cell inh	ARFGAP1 inh	IDE cell inh cf	HEK cytotox
COc1ccc(Cl)cc1NC(=O)CSc1nnc(CN2CCOCC2)n1-c1ccc(Cl)cc1	-10	12	-2	18*	-1	4	16
COc1ccc(Cl)cc1C(=O)NNC(=O)c1cc2ccccc2o1	2	8	-7	3	-14	x	x
Nc1c(C(=O)NCCc2ccccc2)sc2nc(N3CCOCC3)c3c(c12)CCCC3	-18	17	4	17*	-10	0	29*
COC(=O)c1cc(NC(=O)CSc2nnc(CN3CCOCC3)n2C)ccc1Cl	-24	11	-3	21*	-1	12	17
O=C(CSc1nnc(-c2ccc(Br)cc2)o1)N1CCN(C(=O)c2ccco2)CC1	-15	-35	3	17*	11	9	6
Cc1c(F)cccc1NC(=O)c1ccc2c(c1)CCN2S(C)(=O)=O	1	12	8	6	-10	x	x
c1ccc(-c2nnc(SCc3nc4ccccc4[nH]3)n2Cc2ccco2)cc1	-6	2	-7	9	-8	x	x
CCS(=O)(=O)Nc1cccc(C2=NN(S(=O)(=O)c3ccccc3)C(c3ccco3)C2)c1 (configuration not stated)	-2	-11	-14	-5	-9	x	x
C[C@H](O)[C@@H]1CN2CCc3c([nH]c4c(-c5ccccc5)cccc34)[C@@H]2C[C@@H]1N(C)C(=S)NCCc1ccccc1	x	x	6	x	5	x	x
COc1cc2c(cc1OC)C(C)N(C(=O)c1cc3c(s1)-c1c(C)cccc1OC3)CC2 (configuration not stated)	-5	9	8	0	-2	x	x
Cc1ccc(NC(=O)C2CCN(S(=O)(=O)c3cccs3)CC2)cc1	-1	-7	3	3	-4	x	x
CC(=O)N1CCN(c2ccnc3cc(Cl)ccc23)CC1	-18	6	6	9	4	x	x
Cc1c(C(=O)N2CCc3ccccc3C2)sc2nc(-c3ccccc3)cn12	-13	-24	6	2	20	x	x
c1ccc(C(c2ccccn2)c2ccccn2)cc1	-7	0	-15	17*	-9	3	9
Nc1c(C(=O)N/N=C/c2cccnc2)cnn1-c1ccccc1	0	8	4	2	3	x	x
COc1ccccc1CN1C[C@@H]2C[C@@H](c3ccc4nsnc4c3)N3CCC[C@@]23C1=O	-4	0	-12	19*	3	7	15
Cc1ccc2nc(N/C(=N/S(=O)(=O)c3ccc(F)cc3F)c3ccccc3)sc2c1	2	-2	8	1	-7	x	x
O=C(Nc1ccccc1-c1ccccc1)c1ccccc1	4	10	1	2	7	x	x
CC(=O)NN1C(=O)/C(=C\c2ccc(O)cc2)SC1=S	-73	-25	1	36*	-7	89*	8
CCCn1c(N)c(C(=O)CSc2nc3ncc(Cl)cc3[nH]2)c(=O)n(C)c1=O	3	5	7	-5	-7	x	x

High-throughput results (PubChem)
